In ChEMBL document CHEMBL4184197 (Bioorg Med Chem, 2018):

Key:
[1] = molecular target: Muscarinic acetylcholine receptor M1 (Homo sapiens) (UniProt P11229); assay: Binding affinity to recombinant human muscarinic M1 receptor at 10 uM after 60 mins by scintillation counting analysis relative to control
[2] = molecular target: Substance-K receptor (Homo sapiens) (UniProt P21452); assay: Binding affinity to recombinant human NK2 receptor at 10 uM after 60 mins by scintillation counting analysis relative to control
Homo sapiens [3] = species on record: Homo sapiens; assay: Binding affinity to bombesin receptor (unknown origin) at 10 uM relative to control
Rattus norvegicus = species on record: Rattus norvegicus; assay: Binding affinity to rat GABA receptor at 10 uM after 30 mins by scintillation counting analysis relative to control
[4] = molecular target: Pituitary adenylate cyclase-activating polypeptide type I receptor (Homo sapiens) (UniProt P41586); assay: Binding affinity to recombinant human PACAP receptor at 10 uM after 120 mins by scintillation counting analysis relative to control
[5] = molecular target: M-phase inducer phosphatase 1 (Homo sapiens) (UniProt P30304); assay: Binding affinity to recombinant human phosphatase CDC25A at 10 uM after 20 mins by fluorescence assay relative to control
[6] = molecular target: cGMP-inhibited 3',5'-cyclic phosphodiesterase 3A (Homo sapiens) (UniProt Q14432); assay: Binding affinity to recombinant human PDE3A at 10 uM after 20 mins by scintillation counting analysis relative to control
[7] = molecular target: Peroxisome proliferator-activated receptor gamma (Homo sapiens) (UniProt P37231); assay: Binding affinity to recombinant human PPARgamma receptor at 10 uM after 120 mins by scintillation counting analysis relative to control
[8] = molecular target: Muscarinic acetylcholine receptor M2 (Homo sapiens) (UniProt P08172); assay: Binding affinity to muscarinic M2 receptor (unknown origin)
[9] = molecular target: D(1A) dopamine receptor (Homo sapiens) (UniProt P21728); assay: Binding affinity to recombinant human dopamine receptor D1 at 10 uM after 60 mins by scintillation counting analysis relative to control
[10] = molecular target: Tumor necrosis factor receptor superfamily member 1A (Homo sapiens) (UniProt P19438); assay: Binding affinity to recombinant human TNFalpha receptor at 10 uM after 120 mins by scintillation counting analysis relative to control
[11] = molecular target: Histone deacetylase 3 (Homo sapiens) (UniProt O15379); assay: Binding affinity to recombinant human HDAC3 at 10 uM after 10 mins by fluorescence analysis relative to control
[12] = molecular target: cGMP-dependent 3',5'-cyclic phosphodiesterase (Homo sapiens) (UniProt O00408); assay: Binding affinity to recombinant human PDE2A1 at 10 uM after 20 mins by scintillation counting analysis relative to control
[13] = molecular target: Estrogen receptor (Homo sapiens) (UniProt P03372); assay: Binding affinity to human ER at 10 uM after 1200 mins by scintillation counting analysis relative to control
[14] = molecular target: Sodium-dependent dopamine transporter (Homo sapiens) (UniProt Q01959); assay: Binding affinity to dopamine transporter (unknown origin) at 10 uM relative to control
[15] = molecular target: Platelet-derived growth factor receptor (Mus musculus) (UniProt P05622+P26618); assay: Binding affinity to mouse PDGFR at 10 uM after 180 mins by scintillation counting analysis relative to control; format: protein-complex assay
[16] = molecular target: 5-hydroxytryptamine receptor 2A (Homo sapiens) (UniProt P28223); assay: Binding affinity to recombinant human 5-HT2A receptor at 10 uM after 60 mins by scintillation counting analysis relative to control
[17] = molecular target: Angiotensin-converting enzyme 2 (Homo sapiens) (UniProt Q9BYF1); assay: Binding affinity to recombinant human ACE-2 at 10 uM after 20 mins by fluorescence assay relative to control
[18] = molecular target: Voltage-gated inwardly rectifying potassium channel KCNH2 (Homo sapiens, UniProt Q12809); assay: Displacement of [3H]-astemizole from human ERG up to 10 uM
In short: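 hERG channel binding assay run by a contract lab; compound tested up to 10 μM.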

[19] = molecular target: Sodium-dependent serotonin transporter (Homo sapiens) (UniProt P31645); assay: Binding affinity to 5-HT transporter (unknown origin) at 10 uM relative to control
[20] = molecular target: Adrenergic receptor alpha-1 (Rattus norvegicus) (UniProt P15823+P23944+P43140); assay: Binding affinity to rat alpha1 receptor at 10 uM after 60 mins by scintillation counting analysis relative to control; format: protein assay
[21] = molecular target: Beta-2 adrenergic receptor (Homo sapiens) (UniProt P07550); assay: Binding affinity to recombinant human beta 2 adrenoceptor at 10 uM after 120 mins by scintillation counting analysis relative to control
[22] = molecular target: Centromere-associated protein E (Homo sapiens) (UniProt Q02224); assay: Binding affinity to recombinant human CENPE at 10 uM after 30 mins by spectrophotometric analysis relative to control
Salmonella typhimurium [23] = assay: Mutagenicity in Salmonella typhimurium TA98 in presence of rat liver S9 fraction by Ames test; format: toxicity, organism-based; conditions: salmonella enterica subsp. enterica serovar typhimurium
[24] = molecular target: Endothelin receptor type B (Homo sapiens) (UniProt P24530); assay: Binding affinity to recombinant human ETB receptor at 10 uM after 120 mins by scintillation counting analysis relative to control
[25] = molecular target: Prostacyclin receptor (Homo sapiens) (UniProt P43119); assay: Binding affinity to recombinant human IP receptor at 10 uM after 60 mins by scintillation counting analysis relative to control
[26] = molecular target: 5-hydroxytryptamine receptor 5A (Homo sapiens) (UniProt P47898); assay: Binding affinity to recombinant human 5-HT5A receptor at 10 uM after 120 mins by scintillation counting analysis relative to control
[27] = molecular target: MAO-B (amine oxidase [flavin-containing] B) (Homo sapiens, UniProt P27338); assay: Binding affinity to recombinant human MAO-B at 10 uM after 60 mins by luminescence analysis relative to control; conditions: read-out: Activity
Homo sapiens [28] = species on record: Homo sapiens; assay: Binding affinity to phencyclidine receptor (unknown origin) at 10 uM relative to control
[29] = molecular target: Kinesin-like protein KIF11 (Homo sapiens) (UniProt P52732); assay: Binding affinity to recombinant human EG5 at 10 uM after 10 mins by spectrophotometric analysis relative to control
[30] = molecular target: Procathepsin L (Homo sapiens) (UniProt P07711); assay: Binding affinity to human cathepsin L at 10 uM after 30 mins by fluorescence assay relative to control
[31] = molecular target: Matrix metalloproteinase-9 (Homo sapiens) (UniProt P14780); assay: Binding affinity to human MMP9 at 10 uM after 90 mins by fluorescence assay relative to control
[32] = molecular target: Vasoactive intestinal polypeptide receptor 1 (Homo sapiens) (UniProt P32241); assay: Binding affinity to recombinant human VPAC1 receptor at 10 uM after 60 mins by scintillation counting analysis relative to control
Homo sapiens [33] = species on record: Homo sapiens; assay: Binding affinity to P2Y receptor (unknown origin) at 10 uM relative to control
[34] = molecular target: Adenosine receptor A2a (Homo sapiens) (UniProt P29274); assay: Binding affinity to recombinant human A2A receptor at 10 uM after 120 mins by scintillation counting analysis relative to control
Salmonella typhimurium [35] = assay: Mutagenicity in Salmonella typhimurium TA100 in absence of rat liver S9 fraction by Ames test; format: toxicity, organism-based; conditions: salmonella enterica subsp. enterica serovar typhimurium

Sequence of 5-hydroxytryptamine receptor 5A (Homo sapiens) (P47898 whole entry): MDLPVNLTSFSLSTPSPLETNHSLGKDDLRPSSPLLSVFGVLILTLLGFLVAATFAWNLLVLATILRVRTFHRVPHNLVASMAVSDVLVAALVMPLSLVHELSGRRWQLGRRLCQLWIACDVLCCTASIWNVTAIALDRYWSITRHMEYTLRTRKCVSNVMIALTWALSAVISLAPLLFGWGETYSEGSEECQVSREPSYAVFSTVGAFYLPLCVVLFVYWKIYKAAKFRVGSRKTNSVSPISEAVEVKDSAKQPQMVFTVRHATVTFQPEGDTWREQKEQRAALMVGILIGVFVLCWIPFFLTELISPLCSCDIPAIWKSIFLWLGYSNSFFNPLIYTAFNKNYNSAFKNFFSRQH
Sequence of cGMP-inhibited 3',5'-cyclic phosphodiesterase 3A (Homo sapiens) (Q14432 whole entry): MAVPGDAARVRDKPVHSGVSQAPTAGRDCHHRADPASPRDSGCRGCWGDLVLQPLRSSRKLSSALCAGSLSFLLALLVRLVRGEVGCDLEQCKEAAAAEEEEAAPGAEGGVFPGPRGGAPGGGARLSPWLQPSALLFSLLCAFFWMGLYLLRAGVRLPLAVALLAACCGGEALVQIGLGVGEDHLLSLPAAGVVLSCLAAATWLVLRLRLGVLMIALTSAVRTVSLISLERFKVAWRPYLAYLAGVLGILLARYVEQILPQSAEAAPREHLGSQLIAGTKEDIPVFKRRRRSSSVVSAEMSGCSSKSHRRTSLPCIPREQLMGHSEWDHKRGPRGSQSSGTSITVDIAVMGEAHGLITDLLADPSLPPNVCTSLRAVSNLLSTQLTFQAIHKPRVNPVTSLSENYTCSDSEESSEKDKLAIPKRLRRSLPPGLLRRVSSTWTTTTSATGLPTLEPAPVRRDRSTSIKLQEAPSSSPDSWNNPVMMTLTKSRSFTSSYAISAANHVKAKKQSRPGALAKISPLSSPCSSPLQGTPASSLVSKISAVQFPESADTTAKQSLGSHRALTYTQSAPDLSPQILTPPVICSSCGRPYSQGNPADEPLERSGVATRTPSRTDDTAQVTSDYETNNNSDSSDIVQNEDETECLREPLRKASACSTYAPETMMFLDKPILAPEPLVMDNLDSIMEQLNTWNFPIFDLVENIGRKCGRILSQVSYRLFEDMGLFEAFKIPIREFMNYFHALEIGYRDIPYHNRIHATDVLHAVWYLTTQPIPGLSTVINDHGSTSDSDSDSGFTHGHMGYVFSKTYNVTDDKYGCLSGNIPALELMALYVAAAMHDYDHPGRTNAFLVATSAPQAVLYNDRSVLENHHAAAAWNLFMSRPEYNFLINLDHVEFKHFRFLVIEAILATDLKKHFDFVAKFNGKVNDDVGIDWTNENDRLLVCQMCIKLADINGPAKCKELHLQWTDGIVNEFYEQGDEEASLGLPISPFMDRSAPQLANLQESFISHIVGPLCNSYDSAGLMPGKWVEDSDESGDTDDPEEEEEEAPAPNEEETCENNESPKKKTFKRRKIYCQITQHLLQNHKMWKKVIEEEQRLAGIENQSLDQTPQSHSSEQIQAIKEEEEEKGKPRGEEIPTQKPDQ
Sequence of MAO-B (amine oxidase [flavin-containing] B) (P27338 whole entry): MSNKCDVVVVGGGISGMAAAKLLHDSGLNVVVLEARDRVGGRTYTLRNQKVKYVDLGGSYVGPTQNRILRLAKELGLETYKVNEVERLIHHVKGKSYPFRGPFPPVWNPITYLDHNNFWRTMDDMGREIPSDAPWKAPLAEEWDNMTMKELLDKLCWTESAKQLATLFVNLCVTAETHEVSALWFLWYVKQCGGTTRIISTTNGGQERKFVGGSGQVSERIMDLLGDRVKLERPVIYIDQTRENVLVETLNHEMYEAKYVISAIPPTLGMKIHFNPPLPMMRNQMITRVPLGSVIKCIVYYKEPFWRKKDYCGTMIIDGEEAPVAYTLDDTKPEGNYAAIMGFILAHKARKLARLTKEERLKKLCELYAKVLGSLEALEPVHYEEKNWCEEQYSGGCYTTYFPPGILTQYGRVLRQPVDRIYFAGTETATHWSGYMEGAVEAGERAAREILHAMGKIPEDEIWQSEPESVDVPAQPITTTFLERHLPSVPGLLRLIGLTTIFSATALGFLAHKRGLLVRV
Sequence of Substance-K receptor (Homo sapiens) (P21452 whole entry): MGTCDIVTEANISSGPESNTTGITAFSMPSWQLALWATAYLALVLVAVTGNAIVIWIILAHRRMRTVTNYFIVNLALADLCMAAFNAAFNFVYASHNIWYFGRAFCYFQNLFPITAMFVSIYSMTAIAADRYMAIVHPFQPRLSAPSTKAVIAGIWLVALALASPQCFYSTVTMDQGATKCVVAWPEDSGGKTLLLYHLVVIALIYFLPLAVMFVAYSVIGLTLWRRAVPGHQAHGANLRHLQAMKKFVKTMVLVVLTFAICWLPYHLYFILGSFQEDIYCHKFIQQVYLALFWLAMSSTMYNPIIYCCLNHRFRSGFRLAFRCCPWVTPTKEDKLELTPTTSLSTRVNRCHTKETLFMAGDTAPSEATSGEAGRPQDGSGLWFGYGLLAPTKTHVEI
Sequence of Muscarinic acetylcholine receptor M1 (Homo sapiens) (P11229 whole entry): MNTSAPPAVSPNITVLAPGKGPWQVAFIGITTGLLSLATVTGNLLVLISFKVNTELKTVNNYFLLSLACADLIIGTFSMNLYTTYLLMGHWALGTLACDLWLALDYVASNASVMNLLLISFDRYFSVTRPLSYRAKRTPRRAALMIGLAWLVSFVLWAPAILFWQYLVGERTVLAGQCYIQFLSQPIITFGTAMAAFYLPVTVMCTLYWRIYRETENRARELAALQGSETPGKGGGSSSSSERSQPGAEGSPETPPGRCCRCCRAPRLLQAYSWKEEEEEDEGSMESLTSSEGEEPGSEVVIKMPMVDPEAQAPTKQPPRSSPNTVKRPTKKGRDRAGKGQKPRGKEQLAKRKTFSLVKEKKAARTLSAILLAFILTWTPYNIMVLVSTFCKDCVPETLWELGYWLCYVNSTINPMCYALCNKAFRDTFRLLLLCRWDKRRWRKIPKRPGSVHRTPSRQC
Sequence of 5-hydroxytryptamine receptor 2A (Homo sapiens) (P28223 whole entry): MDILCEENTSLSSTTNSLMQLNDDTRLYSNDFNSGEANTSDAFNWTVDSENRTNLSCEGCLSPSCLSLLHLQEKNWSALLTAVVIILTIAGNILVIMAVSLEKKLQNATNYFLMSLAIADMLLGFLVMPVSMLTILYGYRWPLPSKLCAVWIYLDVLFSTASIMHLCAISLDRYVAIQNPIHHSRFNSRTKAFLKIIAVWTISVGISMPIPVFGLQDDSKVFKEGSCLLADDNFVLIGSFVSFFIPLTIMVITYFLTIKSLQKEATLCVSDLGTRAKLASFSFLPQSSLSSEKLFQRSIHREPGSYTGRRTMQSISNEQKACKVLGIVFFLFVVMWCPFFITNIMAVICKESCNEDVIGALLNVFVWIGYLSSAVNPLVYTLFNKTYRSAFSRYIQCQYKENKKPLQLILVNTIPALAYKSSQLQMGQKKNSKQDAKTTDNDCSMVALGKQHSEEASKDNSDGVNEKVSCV
Sequence of Tumor necrosis factor receptor superfamily member 1A (Homo sapiens) (P19438 whole entry): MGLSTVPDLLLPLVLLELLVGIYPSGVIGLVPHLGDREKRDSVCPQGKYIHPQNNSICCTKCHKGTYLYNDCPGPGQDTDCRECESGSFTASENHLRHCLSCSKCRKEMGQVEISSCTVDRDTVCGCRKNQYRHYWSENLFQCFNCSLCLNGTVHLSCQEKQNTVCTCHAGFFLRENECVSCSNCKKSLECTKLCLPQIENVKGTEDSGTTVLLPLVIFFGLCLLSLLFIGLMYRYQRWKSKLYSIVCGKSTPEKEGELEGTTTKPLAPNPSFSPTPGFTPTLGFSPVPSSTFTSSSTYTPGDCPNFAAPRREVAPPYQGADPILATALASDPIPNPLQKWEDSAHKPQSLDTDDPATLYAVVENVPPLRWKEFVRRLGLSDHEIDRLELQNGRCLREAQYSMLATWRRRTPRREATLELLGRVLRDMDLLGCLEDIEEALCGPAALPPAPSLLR
Sequence of Muscarinic acetylcholine receptor M2 (Homo sapiens) (P08172 whole entry): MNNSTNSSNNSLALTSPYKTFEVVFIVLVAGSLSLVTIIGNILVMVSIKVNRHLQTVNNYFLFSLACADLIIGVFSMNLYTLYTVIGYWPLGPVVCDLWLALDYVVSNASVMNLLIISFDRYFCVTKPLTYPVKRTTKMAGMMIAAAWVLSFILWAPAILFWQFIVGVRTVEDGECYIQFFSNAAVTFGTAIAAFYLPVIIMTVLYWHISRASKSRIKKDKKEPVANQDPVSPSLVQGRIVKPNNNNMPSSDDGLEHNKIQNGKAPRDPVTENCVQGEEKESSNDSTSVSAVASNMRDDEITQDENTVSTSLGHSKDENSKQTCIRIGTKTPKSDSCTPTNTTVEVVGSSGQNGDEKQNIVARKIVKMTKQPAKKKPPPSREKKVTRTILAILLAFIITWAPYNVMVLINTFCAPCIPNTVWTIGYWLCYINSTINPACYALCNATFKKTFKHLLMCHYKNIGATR
Sequence of Peroxisome proliferator-activated receptor gamma (Homo sapiens) (P37231 whole entry): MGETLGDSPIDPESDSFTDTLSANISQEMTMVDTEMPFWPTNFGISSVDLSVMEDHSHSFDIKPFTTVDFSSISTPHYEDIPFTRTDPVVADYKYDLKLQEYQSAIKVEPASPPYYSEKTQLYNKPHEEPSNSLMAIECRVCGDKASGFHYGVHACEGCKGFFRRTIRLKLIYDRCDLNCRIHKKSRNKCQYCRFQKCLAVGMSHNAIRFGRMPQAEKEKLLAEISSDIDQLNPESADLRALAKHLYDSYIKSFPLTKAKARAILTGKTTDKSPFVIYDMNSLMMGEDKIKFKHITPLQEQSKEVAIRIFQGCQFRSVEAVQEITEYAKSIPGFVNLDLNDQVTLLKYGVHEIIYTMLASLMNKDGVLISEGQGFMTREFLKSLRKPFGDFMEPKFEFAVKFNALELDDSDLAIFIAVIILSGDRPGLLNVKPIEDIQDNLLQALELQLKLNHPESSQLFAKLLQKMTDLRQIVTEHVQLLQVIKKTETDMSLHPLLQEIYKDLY
Sequence of Procathepsin L (Homo sapiens) (P07711 114-333 limits assumed): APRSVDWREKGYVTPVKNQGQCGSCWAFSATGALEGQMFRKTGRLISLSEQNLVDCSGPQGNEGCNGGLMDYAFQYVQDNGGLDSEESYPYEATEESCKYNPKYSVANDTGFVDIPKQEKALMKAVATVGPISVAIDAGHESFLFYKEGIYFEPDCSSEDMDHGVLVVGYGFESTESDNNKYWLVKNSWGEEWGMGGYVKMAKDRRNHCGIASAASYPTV

SMILES: CCOc1c(Cl)cc(C(=O)Nc2ccc(C(=O)O)c(C)c2)cc1OC(C)C
- Activity [1]: < 25%
- Activity [2]: < 25%
- Activity (Homo sapiens [3]): < 25%
- Activity (Rattus norvegicus): < 25%
- Activity [4]: < 25%
- Activity [5]: < 25%
- Activity [6]: < 25%
- Activity [7]: < 25%
- Activity [8]: < 25%
- Activity [9]: < 25%
- Activity [10]: < 25%
- Activity [11]: < 25%
- Activity [12]: < 25%
- Activity [13]: < 25%
- Activity [14]: < 25%
- Activity [15]: < 25%
- Activity [16]: < 25%
- Activity [17]: < 25%
- Activity [18]: Not Active
- Activity [19]: < 25%
- Activity [20]: < 25%
- Activity [21]: < 25%
- Activity [22]: < 25%
- Activity (Salmonella typhimurium [23]): Non-Toxic
- Activity [24]: < 25%
- Activity [25]: < 25%
- Activity [26]: < 25%
- activity at 1 h, 10 µM [27]: ≤ 25%
- Activity (Homo sapiens [28]): < 25%
- Activity [29]: < 25%
- Activity [30]: < 25%
- Activity [31]: < 25%
- Activity [32]: < 25%
- Activity (Homo sapiens [33]): < 25%
- Activity [34]: < 25%
- Activity (Salmonella typhimurium [35]): Non-Toxic
